Published values of several laboratories.
Compare with care: the assays were run in different laboratories.
Target: Inhibitor of nuclear factor kappa-B kinase subunit epsilon (IKBKE, Homo sapiens, UniProt Q14164)
One construct used (Q14164 1-716): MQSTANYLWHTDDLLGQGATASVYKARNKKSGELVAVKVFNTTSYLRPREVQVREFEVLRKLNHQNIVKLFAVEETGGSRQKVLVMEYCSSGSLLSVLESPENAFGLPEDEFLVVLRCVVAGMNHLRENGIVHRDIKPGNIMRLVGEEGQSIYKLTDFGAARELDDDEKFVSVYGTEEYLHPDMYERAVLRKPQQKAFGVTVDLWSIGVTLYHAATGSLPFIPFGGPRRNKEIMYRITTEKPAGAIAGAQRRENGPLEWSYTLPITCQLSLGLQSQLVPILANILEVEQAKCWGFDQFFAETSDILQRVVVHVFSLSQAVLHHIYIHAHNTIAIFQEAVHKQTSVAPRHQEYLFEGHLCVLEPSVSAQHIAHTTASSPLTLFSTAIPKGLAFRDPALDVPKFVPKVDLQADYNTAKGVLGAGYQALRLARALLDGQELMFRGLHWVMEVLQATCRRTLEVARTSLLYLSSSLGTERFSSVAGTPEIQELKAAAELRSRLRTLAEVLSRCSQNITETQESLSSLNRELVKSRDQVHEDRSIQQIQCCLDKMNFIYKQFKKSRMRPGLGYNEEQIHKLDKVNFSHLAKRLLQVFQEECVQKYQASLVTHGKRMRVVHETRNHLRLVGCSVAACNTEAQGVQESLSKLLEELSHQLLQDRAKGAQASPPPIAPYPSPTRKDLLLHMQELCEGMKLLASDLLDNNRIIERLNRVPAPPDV

SMILES	test	conditions	remaining binding [%]
CN(c1nccc(-c2cnn3ncccc23)n1)C1CC1	binding	1 µM	100
Cc1cc(C)c(-n2ccn3nc(-c4cccnc4)cc23)cc1NC(=O)c1cc(C#N)cc(S(F)(F)(F)(F)F)c1	cell-free assay, competition with immobilised ligand	0.1 µM	59.9
F[C@@H]1CCN(c2nccc(-c3cnn4ncccc34)n2)C1	binding	1 µM	100
CCc1ccccc1C(=O)Nc1n[nH]c2c(C)c(F)c(C3C(C#N)=C(C)N(C)C(C)=C3C#N)cc12	cell-free assay, competition with immobilised ligand	1 µM	68
COc1ncc2cc3ccccc3nc2c1C#N	cell-free assay, competition with immobilised ligand	5 µM	97
C[C@@H]1CCN(c2nccc(-c3cnn4ncccc34)n2)C1	binding	1 µM	82
O=C(NCCCN1CCOCC1)c1ccc(Nc2ncc(Cl)c(-c3ccc(Cl)s3)n2)cc1	binding, competition with immobilised ligand	1 µM	52
c1cncc(-c2cccc(Nc3nccc(NC4CCCCC4)n3)c2)c1	binding, competition with immobilised ligand	10 µM	41
N[C@@H]1CCN(c2nccc(-c3cnn4ncccc34)n2)C1	binding	1 µM	100
CNC(=O)[C@@H]1CC[C@@H](n2c(-c3ccc4cnccc4c3)nc3ccc(C(=O)NCc4cccc(C(N)=O)c4)cc32)C1	binding, competition with immobilised ligand	1 µM	98
Nc1cnc(N2CCc3cc(S(=O)(=O)Nc4c(F)cc(Cl)cc4F)cc(N4CCCC4=O)c32)nc1	cell-free assay, competition with immobilised ligand	1 µM	95
Cc1cnc(Nc2ccc(C(=O)N3CCC(N4CCCC4)CC3)cc2)nc1-c1cc2ccccc2s1	binding, competition with immobilised ligand	1 µM	18
CCC(=O)N[C@@H]1CC[C@H](C(=O)N(C)c2ccc(-c3nc4ccccc4o3)cc2)C1	cell-free assay, competition with immobilised ligand	1 µM	60
CN(CCCC(F)(F)F)c1nccc(-c2cnn3ncccc23)n1	binding	1 µM	100
O=C(Nc1c[nH]nc1C(=O)NC1CCNCC1)c1cc(F)cc(F)c1	binding, competition with immobilised ligand	1 µM	100
CC1CCCN1c1nccc(-c2cnn3ncccc23)n1 (centres unmarked)	binding	1 µM	100
CN(C)CC#Cc1ccc(OCCCc2sc(N3CCc4cccc(C(=O)Nc5nc6ccccc6s5)c4C3)nc2C(=O)O)c(F)c1	cell-free assay, competition with immobilised ligand	1 µM	100
CCN1CCN(Cc2ccc(C(=O)Nc3ccc(C)c(Oc4ccc5c(c4)CC(=O)N5)c3)cc2C(F)(F)F)CC1	binding, competition with immobilised ligand	1 µM	100
O=C(c1ccc(Nc2ncc(Cl)c(-c3ccc(Cl)s3)n2)cc1)N1CCC(N2CCCC2)CC1	binding, competition with immobilised ligand	1 µM	7.7
O=C(NCc1ncc(C(F)(F)F)cc1Cl)c1ccc2c(c1)C1(CCS(=O)(=O)CC1)[C@H](C1CC1)N2S(=O)(=O)c1ccc(F)cc1	cell-free assay, competition with immobilised ligand	1 µM	77
